pKi: −log10 of the molar value.
Key:
[1] = molecular target: T1, S-adenosylmethionine decarboxylase proenzyme (Rattus norvegicus, UniProt P17708); test: In vitro inhibitory activity against S-adenosyl-L-methionine decarboxylase using liver from rat in presence of 1 mM putrescine
T1 sequence (P17708 whole entry): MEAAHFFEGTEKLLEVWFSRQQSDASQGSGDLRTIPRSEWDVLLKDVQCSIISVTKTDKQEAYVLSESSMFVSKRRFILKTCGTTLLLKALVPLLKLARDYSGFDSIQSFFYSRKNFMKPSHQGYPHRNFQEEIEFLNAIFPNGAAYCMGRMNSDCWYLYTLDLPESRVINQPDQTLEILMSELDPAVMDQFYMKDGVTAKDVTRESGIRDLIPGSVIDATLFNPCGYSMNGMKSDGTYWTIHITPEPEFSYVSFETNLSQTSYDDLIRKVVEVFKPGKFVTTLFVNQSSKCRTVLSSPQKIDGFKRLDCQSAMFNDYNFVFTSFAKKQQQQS
Outline: (§1)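 Enzyme source: liver of rats injected with MGBG·2HCl (80 mg/kg) 22 h before sacrifice. The extract was taken through a 10500g centrifugation and an (NH4)2SO4 precipitation. Decarboxylation of S-adenosyl-L-[carboxy-14C]methionine was measured as 14CO2 release, with or without 1 mM putrescine. Competitive inhibition was judged from Lineweaver-Burk plots, and Ki was read from Dixon plots.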

[2] = molecular target: T1, S-adenosylmethionine decarboxylase proenzyme; test: In vitro inhibitory activity against S-adenosyl-L-methionine decarboxylase using liver from rat in absence of putrescine; outline: as §1
[3] = molecular target: T2, S-adenosylmethionine decarboxylase proenzyme (Rattus norvegicus) (UniProt P17708); test: Time required for the half inactivation of S-Adenosyl-L-methionine decarboxylase was determined with 0.2 mM of compound
T2 sequence (whole entry): T1 sequence (P17708 whole entry)
Outline: (§2)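 The partly purified rat liver enzyme, from MGBG-treated rats, was incubated at 37 °C in 30 mM sodium phosphate pH 7.1 with 5 mM dithiothreitol and the stated additions. Aliquots were taken at intervals and assayed for remaining activity with S-adenosyl-L-[carboxy-14C]methionine. The half-inactivation time was obtained by a least-squares fit of the data points.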

[4] = molecular target: T2, S-adenosylmethionine decarboxylase proenzyme (Rattus norvegicus); test: Time required for the half inactivation of S-Adenosyl-L-methionine decarboxylase was determined with 0.2 mM of Compound along with 1 mM NaBH3CN; outline: as §2
[5] = molecular target: T2, S-adenosylmethionine decarboxylase proenzyme (Rattus norvegicus); test: Time required for the half inactivation of S-Adenosyl-L-methionine decarboxylase was determined with 0.2 mM of compound along with 1 mM NaBH3CN; outline: as §2
[6] = molecular target: T2, S-adenosylmethionine decarboxylase proenzyme (Rattus norvegicus); test: Time required for the half inactivation of S-adenosyl-L-methionine decarboxylase with 1 mM of compound along with 0.05 mM of [5-(6-Amino-purin-9-yl)-3,4-dihydroxy-tetrahydro-furan-2-ylmethyl]-dimethyl-sulfonium; iodide; details: in the assay text read “0.2 mM of compound” for “1 mM of compound”; outline: as §2
[7] = molecular target: T2, S-adenosylmethionine decarboxylase proenzyme (Rattus norvegicus); test: Time required for the half inactivation of S-adenosyl-L-methionine decarboxylase with 0.5 mM of compound along with 0.05 mM of [5-(6-Amino-purin-9-yl)-3,4-dihydroxy-tetrahydro-furan-2-ylmethyl]-dimethyl-sulfonium; iodide; outline: as §2
[8] = molecular target: T2, S-adenosylmethionine decarboxylase proenzyme (Rattus norvegicus); test: Time required for the half inactivation of S-adenosyl-L-methionine decarboxylase was determined with 0.5 mM of compound

Row | SMILES | pKi [1] | pKi [2] | Inactivation time [3] [min] | Inactivation time [4] [min] | Inactivation time [5] [min] | Inactivation time [6] [min] | Inactivation time [7] [min] | Inactivation time [8] [min]
1 | CN(CCC#N)C[C@H]1OC(n2cnc3c(N)ncnc32)[C@H](O)[C@@H]1O (some centres undefined) | 3.52 | 2.55 |  |  |  |  |  | 
2 | NCCNC[C@H]1OC(n2cnc3c(N)ncnc32)[C@H](O)[C@@H]1O (some centres undefined) | 4.15 | 3.27 |  |  |  |  |  | 
3 | N=C(N)NC[C@H]1OC(n2cnc3c(N)ncnc32)[C@H](O)[C@@H]1O (some centres undefined) | 4.10 | 3.00 |  |  |  |  |  | 
4 | C[S+](C)C[C@H]1O[C@@H](n2cnc3c(N)ncnc32)[C@H](O)[C@@H]1O | 5.70 | 4.70 |  |  |  |  |  | 
5 | NCCCNC[C@H]1OC(n2cnc3c(N)ncnc32)[C@H](O)[C@@H]1O (some centres undefined) | 4.30 |  | 250 | 25 |  |  |  | 
6 | NC[C@H]1O[C@@H](n2cnc3c(N)ncnc32)[C@H](O)[C@@H]1O | 3.70 | 2.77 |  |  |  |  |  | 
7 | CNCCCNC[C@H]1OC(n2cnc3c(N)ncnc32)[C@H](O)[C@@H]1O (some centres undefined) | 3.22 |  |  |  |  |  |  | 
8 | CN(CCCN)C[C@H]1OC(n2cnc3c(N)ncnc32)[C@H](O)[C@@H]1O (some centres undefined) | 4.22 | 3.42 | 93 |  | 12 | 50 | 98 | 41
9 | C[S+](CC[C@H](N)C(=O)[O-])C[C@H]1O[C@@H](n2cnc3c(N)ncnc32)[C@H](O)[C@@H]1O (some centres undefined) [ADEMETIONINE] | 4.22 | 3.52 | 100 |  | 25 |  |  | 
10 | C[S+](CCCN)C[C@H]1OC(n2cnc3c(N)ncnc32)[C@H](O)[C@@H]1O (some centres undefined) | 5.52 | 4.40 | 100 |  | 10 |  |  | 
